We go through one compound from ChEMBL document CHEMBL1140690, “5-((4-Aminopiperidin-1-yl)methyl)pyrrolotriazine dual inhibitors of EGFR and HER2 protein tyrosine kinases” (Bioorg Med Chem Lett, 2007).

What is called IC50 is the concentration at which inhibition is half-maximal. For orientation: AUC(0-t) means exposure summed from dosing to a finite time, without extrapolation to infinity. A high value points to high exposure. One may read the inhibition in vivo as the drop in the measured response relative to a control, in per cent.

Series [1] concerns the target Protein kinase C (PKC). Put plainly: Inhibition of PKC. Also on record: species or system Homo sapiens. The essentials:
(§1)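 Kinase panel IC50s, each reported as the mean of at least three determinations.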

A short description of series [2]: AUC (0 to 4 hrs) in BALB/c mouse at 50 mg/kg, po after 4 hrs. Also on record: time < 4 hr, dose 50 mg/kg, route oral. The format is ADME, organism-based. Conditions: plasma.
The target of series [3] is Vascular endothelial growth factor receptor 2 (Homo sapiens, UniProt P35968). Put plainly: Inhibition of VEGFR2. An outline of the steps:
(§2)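 Selectivity-panel kinase assays against each named kinase. IC50 reported as the mean of at least three determinations.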

In series [4] the test system is HT29. Put plainly: Antiproliferative activity against human HT29 cells.
Series [5] deals with Hepatocyte growth factor receptor (Homo sapiens, UniProt P08581). Put plainly: Inhibition of Met. An outline of the steps: as §2
Series [6] can be described thus: Antitumor activity against human GEO cells xenografted in athymic mouse at 120 mg/kg, sc QD after 10 days. On the technique in general: A xenograft is tissue or cells of one species grown in another, often human tumour cells in immunodeficient mice.
Series [7] addresses CDK2/Cyclin E1 (Homo sapiens, UniProt P24941). Put plainly: Inhibition of CDK2. The essentials:
as §2

A short description of series [8]: Antitumor activity against human GEO cells xenografted in athymic mouse at 240 mg/kg, […] after 10 days. To be noted: sc, 240 h. In kind it is functional. An outline of the steps:
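Established subcutaneous GEO human colon carcinoma xenografts in athymic mice. Compound given orally once daily for 10 days (QD × 10) in Tween 80–PEG400–water (10/40/50).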

The target in series [9] is Tyrosine-protein kinase Lck (Homo sapiens, UniProt P06239). Put plainly: Inhibition of LCK.
Series [10] concerns Liver. Put plainly: Metabolic stability in mouse liver microsomes at 3 uM after 10 mins in presence of NADPH. The format is ADME, Microsome. An outline of the steps: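 Mouse liver microsomes with NADPH; compound at 3 µM, incubated 10 min; metabolic rate expressed as nmol/min/mg protein.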
For orientation: Microsomes from liver hold many membrane-bound enzymes, among them those of drug oxidation.

Series [11] relates to NCI-N87. The series can be described thus: Antitumor activity against human N87 cells xenografted in athymic mouse at 180 mg/kg, po QD after 21 days. To be noted: 504 h.
Series [12] concerns NCI-N87. The series can be described thus: Antiproliferative activity against human N87 cells.
In series [13] the target is Epidermal growth factor receptor (Homo sapiens, UniProt P00533). Put plainly: Inhibition of human recombinant EGFR expressed in insect Sf9 cells.
Series [14] concerns HT-29. The series can be described thus: Antiproliferative activity against human HT29 cells. The format is functional, cell-based. An outline of the steps: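 HT29 (colon carcinoma) and A2780 (ovarian carcinoma) lines, stated not to rely on EGFR or HER2 signalling, serve as counter-screen lines; proliferation IC50 reported.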
The target in series [15] is Receptor tyrosine-protein kinase erbB-2 (Homo sapiens, UniProt P04626). The series can be described thus: Inhibition of human recombinant HER2 expressed in insect Sf9 cells.
Series [16] is described as follows: Drug level in BALB/c mouse plasma at 50 mg/kg, po after 4 hrs. The format is ADME, organism-based. Also on record: dose 50 mg/kg, route oral. An outline of the steps: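 Single oral 50 mg/kg dose in Tween 80/PEG400/water (10/40/50, v/v/v) to three male Balb/C mice; plasma concentration at 4 h averaged, AUC0–4h also derived.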
Series [17] is described as follows: Inhibition of PKA. Also on record: species or system Homo sapiens. An outline of the steps:
as §1

For series [18], the target named is MAP kinase p38 (Homo sapiens, UniProt O15264+Q15759+Q16539+P53778). The series can be described thus: Inhibition of p38. In kind it is protein assay. The essentials:
as §2

Chain of Hepatocyte growth factor receptor (P08581 whole entry): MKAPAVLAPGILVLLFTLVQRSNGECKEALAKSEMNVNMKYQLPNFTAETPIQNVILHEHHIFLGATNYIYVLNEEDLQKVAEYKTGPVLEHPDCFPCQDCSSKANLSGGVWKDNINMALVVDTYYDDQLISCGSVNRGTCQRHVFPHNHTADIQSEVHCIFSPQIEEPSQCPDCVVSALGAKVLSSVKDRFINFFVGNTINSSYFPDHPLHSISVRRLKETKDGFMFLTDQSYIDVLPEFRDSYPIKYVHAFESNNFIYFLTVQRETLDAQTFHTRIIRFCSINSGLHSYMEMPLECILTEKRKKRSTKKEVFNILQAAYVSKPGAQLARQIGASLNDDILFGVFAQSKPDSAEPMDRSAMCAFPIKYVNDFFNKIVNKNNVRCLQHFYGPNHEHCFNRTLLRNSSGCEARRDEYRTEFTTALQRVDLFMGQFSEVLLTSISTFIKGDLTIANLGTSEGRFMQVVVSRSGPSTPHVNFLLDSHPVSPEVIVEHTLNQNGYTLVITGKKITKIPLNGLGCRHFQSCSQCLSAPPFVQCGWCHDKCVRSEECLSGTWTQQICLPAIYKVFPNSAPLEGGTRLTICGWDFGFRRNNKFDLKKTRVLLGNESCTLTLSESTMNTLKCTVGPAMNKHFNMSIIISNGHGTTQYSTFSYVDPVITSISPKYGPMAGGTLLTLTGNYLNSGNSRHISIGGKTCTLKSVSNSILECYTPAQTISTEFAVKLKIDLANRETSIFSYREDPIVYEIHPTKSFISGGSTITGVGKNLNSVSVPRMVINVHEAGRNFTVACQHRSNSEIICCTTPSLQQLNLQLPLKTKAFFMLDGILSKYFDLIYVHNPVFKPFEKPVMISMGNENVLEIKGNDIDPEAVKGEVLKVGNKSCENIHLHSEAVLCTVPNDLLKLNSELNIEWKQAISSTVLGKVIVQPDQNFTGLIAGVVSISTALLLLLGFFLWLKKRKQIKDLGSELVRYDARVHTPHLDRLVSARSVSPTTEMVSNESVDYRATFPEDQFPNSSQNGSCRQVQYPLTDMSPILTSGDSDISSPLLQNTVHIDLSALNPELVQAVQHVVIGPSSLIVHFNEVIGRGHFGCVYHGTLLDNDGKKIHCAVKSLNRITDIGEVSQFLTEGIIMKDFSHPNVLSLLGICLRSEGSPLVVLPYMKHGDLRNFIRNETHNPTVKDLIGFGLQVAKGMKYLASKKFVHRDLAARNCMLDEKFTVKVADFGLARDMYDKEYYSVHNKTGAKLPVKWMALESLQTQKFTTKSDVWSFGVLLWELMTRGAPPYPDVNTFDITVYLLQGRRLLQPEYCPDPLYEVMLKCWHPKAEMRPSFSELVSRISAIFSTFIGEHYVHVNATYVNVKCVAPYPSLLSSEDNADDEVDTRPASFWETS
Chain of Tyrosine-protein kinase Lck (P06239 whole entry): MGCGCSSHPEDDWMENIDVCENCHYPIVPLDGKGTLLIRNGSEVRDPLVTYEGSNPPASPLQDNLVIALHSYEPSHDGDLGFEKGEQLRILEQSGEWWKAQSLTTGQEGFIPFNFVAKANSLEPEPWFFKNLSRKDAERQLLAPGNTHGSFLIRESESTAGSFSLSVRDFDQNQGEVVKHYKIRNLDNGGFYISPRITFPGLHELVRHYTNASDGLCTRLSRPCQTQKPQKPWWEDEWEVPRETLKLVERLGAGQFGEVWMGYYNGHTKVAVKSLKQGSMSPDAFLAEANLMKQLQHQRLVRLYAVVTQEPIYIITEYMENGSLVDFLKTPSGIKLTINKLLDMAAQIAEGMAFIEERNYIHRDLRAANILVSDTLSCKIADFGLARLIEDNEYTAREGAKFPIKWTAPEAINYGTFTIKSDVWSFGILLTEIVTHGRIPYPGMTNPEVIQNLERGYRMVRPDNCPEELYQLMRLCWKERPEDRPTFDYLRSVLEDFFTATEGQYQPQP
Chain of Epidermal growth factor receptor (P00533 whole entry): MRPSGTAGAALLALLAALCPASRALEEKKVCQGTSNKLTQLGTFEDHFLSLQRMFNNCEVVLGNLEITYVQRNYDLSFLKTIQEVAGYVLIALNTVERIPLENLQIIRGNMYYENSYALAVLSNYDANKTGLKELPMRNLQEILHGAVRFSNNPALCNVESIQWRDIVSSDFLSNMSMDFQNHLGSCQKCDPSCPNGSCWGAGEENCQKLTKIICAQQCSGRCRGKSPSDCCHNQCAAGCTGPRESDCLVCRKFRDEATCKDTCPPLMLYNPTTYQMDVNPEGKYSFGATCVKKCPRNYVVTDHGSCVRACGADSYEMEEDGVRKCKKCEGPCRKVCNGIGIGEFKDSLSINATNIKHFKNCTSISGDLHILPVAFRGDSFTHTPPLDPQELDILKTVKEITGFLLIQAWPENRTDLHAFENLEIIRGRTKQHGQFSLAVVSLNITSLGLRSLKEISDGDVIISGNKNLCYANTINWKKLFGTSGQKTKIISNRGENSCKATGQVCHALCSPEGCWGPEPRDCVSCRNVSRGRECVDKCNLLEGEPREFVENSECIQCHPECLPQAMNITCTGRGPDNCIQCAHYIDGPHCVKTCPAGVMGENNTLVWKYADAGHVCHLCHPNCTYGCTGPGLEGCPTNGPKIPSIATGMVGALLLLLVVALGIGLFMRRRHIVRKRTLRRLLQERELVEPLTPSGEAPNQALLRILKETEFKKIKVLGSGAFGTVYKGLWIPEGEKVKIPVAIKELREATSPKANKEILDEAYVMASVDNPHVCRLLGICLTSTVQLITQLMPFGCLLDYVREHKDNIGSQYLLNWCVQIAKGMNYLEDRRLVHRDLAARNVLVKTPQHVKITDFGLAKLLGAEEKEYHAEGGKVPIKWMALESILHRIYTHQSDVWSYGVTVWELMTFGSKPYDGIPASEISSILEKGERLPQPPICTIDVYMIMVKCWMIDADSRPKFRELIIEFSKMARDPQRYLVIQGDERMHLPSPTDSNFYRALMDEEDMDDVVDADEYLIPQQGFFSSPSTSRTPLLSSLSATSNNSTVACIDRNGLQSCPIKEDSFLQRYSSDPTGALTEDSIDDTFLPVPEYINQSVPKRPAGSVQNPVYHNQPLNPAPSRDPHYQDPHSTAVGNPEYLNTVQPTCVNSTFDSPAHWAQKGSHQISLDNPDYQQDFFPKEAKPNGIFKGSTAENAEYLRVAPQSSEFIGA
Chain of Receptor tyrosine-protein kinase erbB-2 (P04626 whole entry): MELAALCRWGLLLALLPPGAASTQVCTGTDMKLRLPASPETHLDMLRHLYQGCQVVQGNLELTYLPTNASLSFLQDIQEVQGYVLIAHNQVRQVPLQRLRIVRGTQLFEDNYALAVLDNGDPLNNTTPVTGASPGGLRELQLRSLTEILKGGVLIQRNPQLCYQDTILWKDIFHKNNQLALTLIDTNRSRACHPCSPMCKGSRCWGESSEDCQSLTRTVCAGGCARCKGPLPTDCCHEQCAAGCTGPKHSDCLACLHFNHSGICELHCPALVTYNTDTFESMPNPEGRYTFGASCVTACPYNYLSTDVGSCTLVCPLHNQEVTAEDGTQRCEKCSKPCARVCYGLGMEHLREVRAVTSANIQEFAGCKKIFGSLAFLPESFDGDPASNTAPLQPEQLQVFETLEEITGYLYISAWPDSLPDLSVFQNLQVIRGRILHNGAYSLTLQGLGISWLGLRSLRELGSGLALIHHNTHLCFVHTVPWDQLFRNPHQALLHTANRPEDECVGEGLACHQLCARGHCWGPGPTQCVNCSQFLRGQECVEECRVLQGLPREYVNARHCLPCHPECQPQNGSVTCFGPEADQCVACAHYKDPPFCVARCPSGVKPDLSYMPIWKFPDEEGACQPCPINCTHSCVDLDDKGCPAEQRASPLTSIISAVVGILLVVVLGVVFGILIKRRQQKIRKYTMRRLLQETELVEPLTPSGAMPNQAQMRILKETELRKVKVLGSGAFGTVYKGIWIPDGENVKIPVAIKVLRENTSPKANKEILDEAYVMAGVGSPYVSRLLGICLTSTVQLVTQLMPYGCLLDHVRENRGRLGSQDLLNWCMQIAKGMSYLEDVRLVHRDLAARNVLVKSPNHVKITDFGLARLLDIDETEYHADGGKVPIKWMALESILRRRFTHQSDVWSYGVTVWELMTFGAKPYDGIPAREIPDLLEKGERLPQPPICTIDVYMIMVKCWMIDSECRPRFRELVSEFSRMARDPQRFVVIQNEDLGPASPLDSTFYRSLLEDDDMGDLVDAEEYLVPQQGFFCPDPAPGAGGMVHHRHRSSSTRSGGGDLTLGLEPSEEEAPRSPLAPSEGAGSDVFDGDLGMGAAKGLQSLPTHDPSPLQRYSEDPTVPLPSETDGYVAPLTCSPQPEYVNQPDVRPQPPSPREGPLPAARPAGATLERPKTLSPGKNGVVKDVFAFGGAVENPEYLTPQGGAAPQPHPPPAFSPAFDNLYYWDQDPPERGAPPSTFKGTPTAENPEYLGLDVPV

On to `NC1CCN(Cc2ccn3ncnc(Nc4ccc5c(cnn5Cc5cccc(F)c5)c4)c23)CC1`, for which the IC50 in [1] was determined as 2200 nM; in series [3], 480 nM; in series [4], 4300 nM; in series [5], 3900 nM; in series [7] it was 1900 nM; in series [9], 710 nM. Moreover, the IC50 in [12] is 35 nM; in series [13], 35 nM; in [14], 4300 nM; in series [15], 23 nM; in [17], greater than 50000 nM; in series [18] it was greater than 50000 nM. Further, the AUC(0-t) at 4 h in series [2] amounted to 14 µM·h. This compound yielded an MED in series [6] of 120 mg/kg. Besides, the inhibition in vivo at 240 mg/kg in series [8] was 85%. In addition, the metabolic rate in series [10] stood at 0.05 nmol/min/mg. Also, the inhibition in vivo at 180 mg/kg in series [11] was 133%. In series [11] (read-out: MED), the minimal effective dose at 180 mg/kg is 60 mg/kg. This compound returned a concentration at 4 h in [16] of 2700 nM.
